Measured values of several laboratories.
Each line is one published result; the experiments were not run side by side.
tspO: tspO (Cereibacter sphaeroides, UniProt Q9RFC8)
TMEM97: Sigma intracellular receptor 2 (TMEM97, Homo sapiens, UniProt Q5BJF2)
Serine protease HTRA1 S328A: Serine protease HTRA1 (Homo sapiens, UniProt Q92743, S328A)

Structure (SMILES) | target | assay | setting | endpoint | value
CCC(C)N(C)C(=O)c1cc2ccccc2c(-c2ccccc2Cl)n1 (centres unmarked) | tspO | binding, fluorescence | – | Kd | 10 µM
CC[C@@H]1SC2(CCN(C)CC2)NC1=O | Muscarinic acetylcholine receptor M3 (CHRM3, Homo sapiens, UniProt P20309) | calcium signal, agonist | – | EC50 | 0.0328 µM
COc1cc2c(cc1OC)CN(CCc1ccc(NC(=O)c3cc(OC)c(OC)cc3NC(=O)c3cnc4ccccc4c3)cc1)CC2 | TMEM97 | ligand displacement, radioligand | – | Ki | 0.0178 µM
NC[C@@H]1[C@H]2CN3C(=O)c4cccn4[C@@H]4NC(N)=N[C@@]43[C@@H]2[C@]2(N=C(N)N[C@H]2O)[C@H]1Cl (single isomer, unassigned) | Proteasome subunit beta type-8, chymotrypsin-like site (PSMB8, Homo sapiens, UniProt P28062) | enzyme activity, inhibitor | – | IC50 | 2.8 µM
CC1CCN(CCCC(=O)c2ccc(F)cc2)CC1 | TMEM97 | ligand displacement, radioligand | – | Ki | 0.115 µM
CC(C)C[C@H](NC(=O)[C@H](CC(=O)O)NC(=O)[C@H](CC(=O)O)NC(=O)[C@H](CC(=O)O)NC(=O)[C@@H](NC(=O)[C@H](Cc1c[nH]c2ccccc12)NC(=O)[C@@H](N)CCC(=O)O)[C@@H](C)O)C(=O)N[C@@H](CO)C(=O)N[C@H](C(=O)N[C@@H](CC(=O)O)C(=O)N[C@@H](C)C(=O)O)C(C)C | Serine protease HTRA1 S328A | binding, ITC | pH 8 | Kd | 25.6 µM
CCCN(CCC)CCc1ccc(OC)c(OCCc2ccccc2)c1 | TMEM97 | ligand displacement, radioligand | – | Ki | 0.0827 µM
COc1cc(Nc2ncc(F)c(Nc3ccc4c(n3)NC(=O)C(C)(C)O4)n2)cc(OC)c1OC | UDP-glucuronosyltransferase 1A1 (UGT1A1, Homo sapiens, UniProt P22309) | enzyme activity, inhibitor | – | IC50 | 0.158 µM
CC[C@H](C)[C@H](NC(=O)[C@H](Cc1c[nH]c2ccccc12)NC(=O)[C@H](C)NC(=O)[C@H](C)NC(=O)[C@H](Cc1ccc(O)cc1)NC(=O)[C@@H](N)CO)C(=O)N[C@@H](CC(=O)O)C(=O)N[C@H](C(=O)N[C@@H](CCC(=O)O)C(=O)N[C@@H](CO)C(=O)N[C@@H](CC(C)C)C(=O)O)C(C)C | Serine protease HTRA1 S328A | binding, ITC | pH 8 | Kd | 43.3 µM
C=CC1=C(C)/C(=C/c2[nH]c(Cc3[nH]c(/C=C4\NC(=O)C(C)=C4C=C)c(C)c3CCC(=O)O)c(CCC(=O)O)c2C)NC1=O | tspO | binding, fluorescence | – | Kd | 4.7 µM
O=c1c(O)c(-c2ccc(O)c(O)c2)oc2cc(O)ccc12 | Ribosomal protein S6 kinase beta-1 (RPS6KB1, Homo sapiens, UniProt P23443) | cell-free assay, competition with immobilised ligand | – | Kd | 0.94 µM
Cc1cccc(CN2CCN(C(c3ccccc3)c3ccc(Cl)cc3)CC2)c1 (centres unmarked) | TMEM97 | ligand displacement, radioligand | – | Ki | > 10 µM
CC[C@H](C)[C@H](NC(=O)[C@H](Cc1c[nH]c2ccccc12)NC(=O)[C@H](C)NC(=O)[C@H](C)NC(=O)[C@H](Cc1ccc(O)cc1)NC(=O)[C@@H](N)CO)C(=O)N[C@@H](CC(=O)O)C(=O)N[C@@H](CO)C(=O)N[C@H](C(=O)N[C@@H](CC(C)C)C(=O)N[C@@H](C)C(=O)O)C(C)C | Serine protease HTRA1 S328A | binding, ITC | pH 8 | Kd | 3.9 µM
CC[C@H](C)[C@H](NC(=O)[C@H](Cc1ccccc1)NC(=O)[C@H](CC(=O)O)NC(=O)[C@H](CCCNC(=N)N)NC(=O)[C@@H](NC(=O)[C@H](C)NC(=O)[C@H](CC(C)C)NC(=O)[C@H](CC(N)=O)NC(=O)[C@H](CC(=O)O)NC(=O)[C@H](CC(C)C)NC(=O)[C@@H](NC(=O)[C@@H](NC(=O)[C@H](CO)NC(=O)[C@H](CCSC)NC(=O)[C@H](CCC(=O)O)NC(=O)[C@H](CC(=O)O)NC(=O)[C@H](CO)NC(=O)[C@H](Cc1ccccc1)NC(=O)[C@H](CO)NC(=O)CNC(=O)[C@H](CC(=O)O)NC(=O)[C@H](C)NC(=O)[C@@H](N)Cc1c[nH]cn1)[C@@H](C)O)[C@@H](C)CC)[C@@H](C)O)C(=O)N[C@@H](CC(N)=O)C(=O)N[C@@H](Cc1c[nH]c2ccccc12)C(=O)N[C@@H](CC(C)C)C(=O)N[C@H](C(=O)N[C@@H](CCC(N)=O)C(=O)N[C@H](C(=O)N[C@@H](CCCCN)C(=O)N[C@H](C(=O)N[C@H](C(=O)N[C@@H](CC(=O)O)C(=O)O)[C@@H](C)O)[C@@H](C)CC)[C@@H](C)O)[C@@H](C)CC | Glucagon receptor (GCGR, Homo sapiens, UniProt P47871) | reporter gene, agonist, luciferase | – | EC50 | > 1 µM
CC[C@H](C)[C@H](NC(=O)[C@H](C)NC(=O)[C@H](CCCNC(=N)N)NC(=O)[C@H](CC(C)C)NC(=O)[C@@H](N)Cc1ccccc1)C(=O)N[C@@H](CCCNC(=N)N)C(=O)N1CCC[C@H]1C(=O)N[C@@H](CCCCN)C(=O)O | B1 bradykinin receptor (Rattus norvegicus, UniProt P97583) | ligand displacement, radioligand | cell membranes | IC50 | 0.74 µM
CN(C)CCOC(C)(c1ccccc1)c1ccccn1 (centres unmarked) | TMEM97 | ligand displacement, radioligand | – | Ki | > 10 µM
CC(C)C[C@H](NC(=O)[C@H](Cc1ccccc1)NC(=O)c1cnccn1)B(O)O | Dipeptidyl peptidase 2 (Homo sapiens, UniProt Q9UHL4) | enzyme activity, inhibitor | – | IC50 | 8.5 µM
